Laboratory results: PMC8906099 (Current Research in Parasitology & Vector-borne Diseases, 2021)
≈ marks a conversion by molar mass, not a printed value. Like-named read-outs stand apart in the source and are kept apart here.

Tests used:
[1] = tested on: trypomastigotes of T. cruzi (Sylvio X10/4 strain); test: Trypanocidal activity against trypomastigotes; assay type: cell-based; details: Trypanosoma cruzi, 72 h, read-out: IC50 ± SD, trypomastigotes
Procedure, shortened: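 Sylvio X10/4 trypomastigotes were taken from amastigote culture supernatant and seeded at 1 × 10^6 per well. Test compound was added at 0.19–100 μM (0.1% DMSO), with benznidazole (0.019–10 μM) and DMSO controls. Incubation was 72 h at 37 °C, 5% CO2. Viability was read with resazurin (40 μM in PBS), fluorescence 530/630 nm. IC50 came from sigmoid dose–response fits.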

[2] = tested on: amastigotes of T. cruzi Brazil strain; test: Trypanocidal activity against intracellular amastigotes in C2C12 cells; assay type: cell-based; details: Trypanosoma cruzi, C2C12, 72 h, read-out: IC50 ± SD, amastigotes
Procedure, shortened: (§1)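 Trypomastigotes from C2C12 co-culture (DMEM, 10% FBS, 25 mM HEPES, pH 7.2) were seeded with C2C12 cells at a 1:15 infection rate. Test compound (0.19–100 μM, 2-fold, 0.1% DMSO) was added at the start. After 72 h at 37 °C, 5% CO2, cells were stained with DAPI 2 h and imaged confocally. Amastigote and host nuclei were told apart by size. IC50 came from sigmoid fits of the infection ratio normalised to controls. Mean ± SD, three experiments in triplicate.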

[3] = Cytotoxicity in infected C2C12 cells after 72 h; assay type: cell-based, murine; details: mouse
Procedure, shortened: (§2)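 C2C12 cells were infected with trypomastigotes (1:15) together with test compound (0.19–100 μM, 0.1% DMSO) for 72 h at 37 °C, 5% CO2. Host nuclei were counted by DAPI high-content imaging. Viability was the cell count relative to the DMSO-control mean. CC50 came from sigmoid fits. SI = CC50/IC50 against intracellular amastigotes of the same strain at 72 h.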

infected C2C12 cells = test: Cytotoxicity in infected C2C12 cells after 72 h; assay type: cell-based, murine; details: 72 h
Procedure, shortened: as §2

[4] = tested on: amastigotes of T. cruzi CA-I/72 strain; test: Trypanocidal activity against intracellular amastigotes in C2C12 cells; assay type: cell-based; details: Trypanosoma cruzi, C2C12, 72 h, read-out: IC50 ± SD, amastigotes
Procedure, shortened: as §1

[5] = tested on: amastigotes of T. cruzi Sylvio X10/7 strain; test: as above; assay type: cell-based, Trypanosoma cruzi; details: Trypanosoma cruzi, C2C12, 72 h, read-out: IC50 ± SD, amastigotes, Sylvio X10/7 strain, 72 h incubation
Procedure, shortened: as §1

[6] = Time-course cytotoxicity in infected C2C12 cells; assay type: cell-based, murine; details: mouse
Procedure, shortened: (§3)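 This uses the CA-I/72 time-course infection format: a 48 h pre-infection of C2C12 cells, then test compound at 0.19–100 μM for 8, 12, 24 or 48 h, with DAPI imaging. Host viability was the total host cell count divided by the mean count of 0.1% DMSO controls. CC50 came from sigmoid fits. SI = CC50/IC50 against amastigotes at the matching time.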

[7] = tested on: C2C12 cells infected with intracellular amastigotes of T. cruzi (CA-I/72 strain); test: Time-course cytotoxicity in infected C2C12 cells; assay type: cell-based, murine; details: infected C2C12 vs amastigotes CA-I/72, time-course
Procedure, shortened: as §3

[8] = tested on: amastigotes of T. cruzi Sylvio X10/4 strain; test: Trypanocidal activity against intracellular amastigotes in C2C12 cells; assay type: cell-based; details: Trypanosoma cruzi, C2C12, 72 h, read-out: IC50 ± SD, amastigotes
Procedure, shortened: as §1

[9] = tested on: several Streptococcus species; details: ref Vieira et al., 2018; cited from earlier work
[10] = tested on: intracellular amastigotes of T. cruzi CA-I/72 strain; test: Time-course study against intracellular amastigotes; assay type: cell-based; details: Trypanosoma cruzi, read-out: IC50 ± SD
Procedure, shortened: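 CA-I/72 trypomastigotes were incubated with C2C12 cells for 48 h to form intracellular amastigotes. Test compound was then added (0.19–100 μM, 2-fold, 0.1% DMSO), with benznidazole and DMSO controls. Incubation ran 8, 12, 24 or 48 h at 37 °C, 5% CO2. Growth inhibition was read by DAPI high-content imaging. IC50 came from sigmoid fits of the normalised infection ratio. Time trend was tested by linear regression and ANOVA.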

Trichomonas vaginalis = details: ref Carapina da Silva et al., 2019, cited from earlier work
[11] = Cytotoxicity in non-infected cells; assay type: cell-based, murine; details: mouse, non-infected C2C12 cells
Procedure, shortened: (§4)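 Non-infected C2C12 cells (5 × 10^4 per well) were plated for 24 h. Test compound (0.19–100 μM, 2-fold, 0.1% DMSO) was then added for 72 h at 37 °C. Controls were untreated, DMSO 0.4% and Triton 15%. After a PBS wash, MTT (2 mg/ml) was added for 4 h, and absorbance was read at 450 nm (reference 620 nm). CC50 came from sigmoid fits. SI = CC50/IC50 against CA-I/72 amastigotes at 72 h.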

non-infected C2C12 cells = test: Cytotoxicity in non-infected cells; assay type: cell-based, murine; details: non-infected C2C12 CC50 / IC50 amastigotes CA-I/72 strain, 72 h
Procedure, shortened: as §4

[12] = Cytotoxicity in non-infected cells; assay type: cell-based, monkey; details: monkey, non-infected LLC-MK2 cells
Procedure, shortened: (§5)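 LLC-MK2 monkey kidney cells, grown in RPMI with 10% FBS at 37 °C and 5% CO2, were plated and after 24 h exposed to test compound (0.19–100 μM, 2-fold dilutions, 0.1% DMSO) for 72 h at 37 °C. Controls were untreated cells, 0.4% DMSO and 15% Triton. After a PBS wash, MTT (2 mg/ml) was added for 4 h, and absorbance read at 450/620 nm. SI is CC50 divided by the 72 h CA-I/72 intracellular amastigote IC50.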

[13] = tested on: non-infected LLC-MK2 cells; test: Cytotoxicity in non-infected cells; assay type: cell-based, monkey; details: non-infected LLC-MK2 CC50 / IC50 amastigotes CA-I/72 strain, 72 h
Procedure, shortened: as §5

female BALB/c mice = test: Acute oral toxicity test in mice; assay type: in vivo; details: for DA/TA (dead animals/total animals) / Mortality / Signs of toxicity: 14 days
Procedure, shortened: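 Six-week-old female BALB/c mice (25–30 g), five per group. Single oral dose of 300 or 1,000 mg/kg test compound in Tween 80/ethanol/water (7:3:90), with a vehicle group. Clinical signs (ataxia, tremor, salivation, ptosis, seizures and others) watched continuously for 1 h, periodically over 24 h, then daily to day 14. Mortality recorded.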

P. falciparum = details: ref Aher et al., 2011, cited from earlier work
[14] = C2C12 cells infected with T. cruzi Brazil strain
[15] = C2C12 cells infected with T. cruzi CA-I/72 strain
[16] = C2C12 cells infected with T. cruzi Sylvio X10/4 strain
[17] = C2C12 cells infected with T. cruzi Sylvio X10/7 strain
[18] = infected C2C12, Sylvio X10/4 strain
[19] = infected C2C12, Sylvio X10/7 strain

Molecule `O=C(/C=C/c1ccccc1)/C=C/c1ccccc1` [DBA 1, (1E,4E)-1,5-diphenylpenta-1,4-dien-3-one] has an IC50 [1] of 41.2 ± 2.25 µM, an IC50 [2] of 21.1 ± 2.51 µM and a CC50 at 72 h [3, 14] of 7.32 ± 0.41 µM. For the same molecule, the CC50 at 72 h [3, 15] was 5.74 ± 1.95 µM, the CC50 at 72 h [3, 16] was 3.8 ± 0.24 µM and the CC50 at 72 h [3, 17] was 3.29 ± 1 µM. The “SI (CC50/IC50)” value (infected C2C12 cells; infected C2C12, Brazil strain) was 0.35, the “SI (CC50/IC50)” value (infected C2C12 cells; infected C2C12, CA-I/72 strain) was 1.22 and the “SI (CC50/IC50)” value (infected C2C12 cells; [18]) was 0.11. The “SI (CC50/IC50)” value (infected C2C12 cells; [19]) was 0.28, the IC50 [4] was 4.67 ± 1.96 µM and the IC50 [5] was 11.7 ± 0.81 µM. For the same molecule, the CC50 at 8 h [6] was 12.2 ± 1.15 µM, the CC50 at 12 h [6] was 2 ± 0.42 µM and the CC50 at 24 h [6] was 0.28 ± 0.04 µM. The CC50 at 48 h [6] was 0.03 ± 0.02 µM, the “SI (CC50/IC50)” value ([7]; 12 h) was 0.02 and the “SI (CC50/IC50)” value ([7]; 24 h) was 0.007. For the same molecule, the “SI (CC50/IC50)” value ([7]; 48 h) was 0.002, the IC50 [8] was 34 ± 2.92 µM and the MIC [9] was 100 µg/mL (≈ 427 µM). It also gave an IC50 ([10]; 8 h) of over 100 µM, an IC50 ([10]; 12 h) of 76.8 ± 1.39 µM and an IC50 ([10]; 24 h) of 37.5 ± 1.01 µM. The IC50 ([10]; 48 h) was 14.6 ± 1.1 µM, the “reduction in the parasitic viability” value (Trichomonas vaginalis; after 24 h incubation) was 98.8% and the IC50 (Trichomonas vaginalis) was 50 µM. For the same molecule, the CC50 at 72 h [11] was 40.1 ± 1.25 µM, the “SI (CC50/IC50)” value (non-infected C2C12 cells) was 8.59 and the CC50 at 72 h [12] was 16.6 ± 0.61 µM. The “SI (CC50/IC50)” value [13] was 3.54.
Work on `COc1ccc(/C=C/C(=O)/C=C/c2ccc(OC)c(OC)c2)cc1OC` [DBA 3, (1E,4E)-1,5-bis-(3,4-dimethoxyphenyl)penta-1,4-dien-3-one] yielded an IC50 [1] of 11.5 ± 1.36 µM, an IC50 [2] of 3.91 ± 0.25 µM and a CC50 at 72 h [3, 14] of 1.73 ± 0.05 µM. It also gave a CC50 at 72 h [3, 15] of 1.62 ± 0.22 µM, a CC50 at 72 h [3, 16] of 1.25 ± 0.02 µM and a CC50 at 72 h [3, 17] of 1.15 ± 0.29 µM. The “SI (CC50/IC50)” value (infected C2C12 cells; infected C2C12, Brazil strain) was 0.43, the “SI (CC50/IC50)” value (infected C2C12 cells; infected C2C12, CA-I/72 strain) was 1.07 and the “SI (CC50/IC50)” value (infected C2C12 cells; [18]) was 0.13. For the same molecule, the “SI (CC50/IC50)” value (infected C2C12 cells; [19]) was 0.23, the “Acute toxicity (general signs of toxicity or mortality)” value (female BALB/c mice; oral doses 300 and 1,000 mg/kg, 14-day period) was “no toxic effects” and the “DA/TA (dead animals/total animals)” value (female BALB/c mice; single oral dose 300 mg/kg) was 0/5. For the same molecule, the Mortality (female BALB/c mice; single oral dose 300 mg/kg) was 0%, the Signs of toxicity (female BALB/c mice; single oral dose 300 mg/kg) was “None” and the “DA/TA (dead animals/total animals)” value (female BALB/c mice; single oral dose 1,000 mg/kg) was 0/5. For the same molecule, the Mortality (female BALB/c mice; single oral dose 1,000 mg/kg) was 0%, the Signs of toxicity (female BALB/c mice; single oral dose 1,000 mg/kg) was “None” and the IC50 [4] was 1.51 ± 0.42 µM. The IC50 [5] was 4.87 ± 0.05 µM, the CC50 at 8 h [6] was 29.8 ± 1.32 µM and the CC50 at 12 h [6] was 2.79 ± 0.3 µM. The CC50 at 24 h [6] was 0.21 ± 0.13 µM, the CC50 at 48 h [6] was 0.22 ± 0.17 µM and the “SI (CC50/IC50)” value ([7]; 12 h) was 0.04. The “SI (CC50/IC50)” value ([7]; 24 h) was 0.003, the “SI (CC50/IC50)” value ([7]; 48 h) was 0.05 and the IC50 [8] was 9.63 ± 1.58 µM. For the same molecule, the IC50 ([10]; 8 h) was over 100 µM, the IC50 ([10]; 12 h) was 63.3 ± 3.87 µM and the IC50 ([10]; 24 h) was 62.1 ± 1.52 µM. For the same molecule, the IC50 ([10]; 48 h) was 3.72 ± 0.56 µM, the CC50 at 72 h [11] was 20.8 ± 0.67 µM and the “SI (CC50/IC50)” value (non-infected C2C12 cells) was over 10. For the same molecule, the “SI (CC50/IC50)” value (non-infected C2C12 cells; listed as 3) was 13.78, the CC50 at 72 h [12] was 11.5 ± 0.34 µM and the “SI (CC50/IC50)” value [13] was 7.62. For the same molecule, the IC50 (P. falciparum; chloroquine-resistant strain) was 1.69 µM and the IC50 (P. falciparum; chloroquine-sensitive strain) was 1.97 µM.
